Bioassay records from PubChem BioAssay.
An excerpt weighted towards active compounds, which were near 2.2% of everything screened.
HKDC1 inh: blocks human hexokinase HKDC1 activity; Q2TB90; recombinant HKDC1, G6PDH/diaphorase resazurin coupled fluorescence; inhibition, % at 20 µM; 340,000 compounds, 0.16% hits; AID 493160;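 active means inhibition above about 35% when tested at 20 µM, limit read from the data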;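 further: plate controls were DMSO wells with enzyme for no effect and DMSO wells lacking enzyme for full effect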
Target sequence (Q2TB90 whole entry, looked up): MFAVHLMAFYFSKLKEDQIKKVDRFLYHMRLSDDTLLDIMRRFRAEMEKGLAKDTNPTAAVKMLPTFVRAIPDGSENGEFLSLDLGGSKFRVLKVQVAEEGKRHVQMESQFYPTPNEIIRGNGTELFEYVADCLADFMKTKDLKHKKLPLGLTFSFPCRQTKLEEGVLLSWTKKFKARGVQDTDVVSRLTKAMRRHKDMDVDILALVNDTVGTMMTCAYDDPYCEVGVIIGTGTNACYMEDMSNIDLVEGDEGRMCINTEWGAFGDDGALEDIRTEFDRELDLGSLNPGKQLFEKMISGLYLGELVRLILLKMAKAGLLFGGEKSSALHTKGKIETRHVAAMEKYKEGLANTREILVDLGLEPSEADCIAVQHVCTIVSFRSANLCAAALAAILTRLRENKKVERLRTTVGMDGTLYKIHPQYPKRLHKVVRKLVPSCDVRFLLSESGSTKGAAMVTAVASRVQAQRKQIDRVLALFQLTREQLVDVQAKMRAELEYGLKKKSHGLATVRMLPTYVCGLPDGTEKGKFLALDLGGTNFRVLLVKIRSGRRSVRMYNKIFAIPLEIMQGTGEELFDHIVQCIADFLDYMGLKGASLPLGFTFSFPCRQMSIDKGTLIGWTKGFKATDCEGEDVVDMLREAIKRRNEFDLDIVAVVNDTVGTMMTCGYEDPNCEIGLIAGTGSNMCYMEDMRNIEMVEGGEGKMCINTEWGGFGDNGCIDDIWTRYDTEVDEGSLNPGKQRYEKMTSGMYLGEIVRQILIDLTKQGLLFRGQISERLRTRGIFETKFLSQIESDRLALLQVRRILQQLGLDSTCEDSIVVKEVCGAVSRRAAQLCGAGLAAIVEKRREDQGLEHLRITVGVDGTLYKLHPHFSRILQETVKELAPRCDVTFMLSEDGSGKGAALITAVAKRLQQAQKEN
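Assay system: recombinant HKDC1 hexokinase; detection: coupled resazurin fluorescence, excitation 525 nm, emission 613 nm; benchmarks: DMSO-plus-enzyme-mix negative control, buffer-substituted positive control; compound dosing: single 20 µM dose; schedule: 90 min at room temperature in dark; also added: glucose plus 1 mM ATP as hexokinase substrates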
Granule exo inh: blocks lytic granule exocytosis | TALL-104 LAMP-1 surface exposure, flow cytometry; cells stimulated with thapsigargin and PMA | inhibition, % at 10 µM | 360,000 compounds, 0.66% hits;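 active means inhibition above about 55%, limit read from the data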
PfG6PD inh: PfG6PD (Plasmodium falciparum) enzyme inhibition | 350,000 compounds, 0.78% hits | PfGluPho enzyme, NADPH resazurin-diaphorase fluorescence | AID 504690 | inhibition, % at 20 µM;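 active means inhibition reaching at least a set limit at 20 µM in the primary screen, cut at about 59% in these data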;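 further: 0% = DMSO wells with substrate and 100% = DMSO wells lacking glucose-6-phosphate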
ABHD5 PLIN5 PPI: blocks binding of human ABHD5 to perilipin-5. Split G. princeps luciferase complementation, luminescence, 4 h. inhibition, % at 4 µM. 360,000 compounds, 0.78% hits. AID 602281;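 active means inhibition above the mean inhibition across every tested compound plus 3 SD, cut at about 22% in these data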;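 further: 0% = DMSO only wells and the 100% control is not disclosed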
PfG6PD confirm: confirmation of Plasmodium falciparum G6PD inhibitors. 2,400 compounds, 34% hits. inhibition, % at 20 µM. shares compounds with PfG6PD inh. recombinant PfGluPho, NADPH-diaphorase-resazurin fluorescence. AID 504753;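 active means inhibition of at least 50% at 20 µM in any single replicate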;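 further: 0% = DMSO with substrate and 100% = DMSO lacking glucose-6-phosphate substrate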
Diaphorase 10uM: inhibits diaphorase or oxidizes, flagging false PfG6PD hits. shares compounds with PfG6PD inh. diaphorase-coupled resazurin reduction, fluorescence, NADPH 10 uM. inhibition, % at 20 µM. 820 compounds, 39% hits;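 active means average inhibition reaching 50% or more with the compound at 20 µM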;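 further: resorufin red fluorescence formed as diaphorase reduces resazurin using NADPH; 0% = DMSO with enzyme and 100% = DMSO without enzyme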
Diaphorase 30uM: inhibits diaphorase or oxidizes, flagging false PfG6PD hits. shares compounds with PfG6PD inh. Diaphorase/resazurin coupled assay, resorufin fluorescence, 30 uM NADPH. inhibition, % at 20 µM. 820 compounds, 29% hits. AID 504863;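 active means inhibition averaging 50% or more, tested at 20 µM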;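 further: 0% = DMSO with enzyme and 100% = DMSO wells lacking diaphorase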
Starred values were filed as active, the others as inactive.

O=C(NCCc1ccco1)C(=O)NCC1OCCCN1S(=O)(=O)c1cc(F)ccc1F (configuration not stated) was read as HKDC1 inh -3, Granule exo inh 0, PfG6PD inh -6 and ABHD5 PLIN5 PPI 5.
Screening Cc1cc(C)c(NS(=O)(=O)c2cccc3cccnc23)c(C)c1 returned HKDC1 inh -5, Granule exo inh -1, PfG6PD inh 46, ABHD5 PLIN5 PPI -1 and PfG6PD confirm 22.
`Cc1ccnc(NS(=O)(=O)c2ccc(NC(=O)c3snnc3C)cc2)n1` gave HKDC1 inh -4, Granule exo inh 2, PfG6PD inh -3 and ABHD5 PLIN5 PPI -4.
`O=C(COC(=O)c1ccc(F)c([N+](=O)[O-])c1)NC(=O)NCc1ccccc1` gave HKDC1 inh 19, Granule exo inh -4, PfG6PD inh 6 and ABHD5 PLIN5 PPI -1.
COc1ccc(CCNc2nc(C)c(C(C)=O)s2)cc1OC was read as HKDC1 inh -12, Granule exo inh -8, PfG6PD inh 61*, ABHD5 PLIN5 PPI -7 and PfG6PD confirm 20.
Screening COC(=O)Cc1sc(-c2ccccn2)nc1-c1ccccc1 returned HKDC1 inh -14, Granule exo inh 0, PfG6PD inh 63*, ABHD5 PLIN5 PPI 2 and PfG6PD confirm 23.
COc1cccc(NC(=S)N(CCCN2CCCC2)Cc2cccn2Cc2ccc(Cl)cc2)c1 was read as HKDC1 inh 1, Granule exo inh 12, PfG6PD inh 6 and ABHD5 PLIN5 PPI 16.
For Cc1cc(C)n2nc(C(=O)OCC(=O)N3CC(C)CC(C)C3)nc2n1 (configuration not stated) the results were HKDC1 inh -1, Granule exo inh -7, PfG6PD inh 0 and ABHD5 PLIN5 PPI 7.
Clc1ccc2nc(-c3ccccc3)cn2c1 was read as HKDC1 inh 0, Granule exo inh -2, PfG6PD inh 64*, ABHD5 PLIN5 PPI -2 and PfG6PD confirm 37.
`CC1CCC(NC(=O)CCS(=O)(=O)c2ccc3c(c2)CCN3C(=O)C2CC2)CC1` (configuration not stated) gave HKDC1 inh -4, Granule exo inh -4, PfG6PD inh 1 and ABHD5 PLIN5 PPI 5.
`COc1cc(N)c2ncsc2c1` gave HKDC1 inh 13, Granule exo inh -2, PfG6PD inh 69*, ABHD5 PLIN5 PPI -1, PfG6PD confirm 72*, Diaphorase 10uM -11 and Diaphorase 30uM -11.
COC(=O)CCCC1=CC2=CC(=O)C(C)(OC(=O)c3cccs3)C(=O)C2=CN1Cc1ccccc1 (configuration not stated) was read as HKDC1 inh 22, Granule exo inh -4, PfG6PD inh 75*, ABHD5 PLIN5 PPI -9 and PfG6PD confirm 43.
For CC(C)Sc1nnc(NC(=O)c2ccc3c(c2)OCO3)s1 the results were HKDC1 inh -1, Granule exo inh 0, PfG6PD inh 100*, ABHD5 PLIN5 PPI -3, PfG6PD confirm 66*, Diaphorase 10uM 59* and Diaphorase 30uM 46.
Screening CC(=O)Oc1ccccc1N(C(C)=O)S(=O)(=O)c1ccc2ccccc2c1 returned HKDC1 inh -13, Granule exo inh -7, PfG6PD inh -2 and ABHD5 PLIN5 PPI -6.
O=C(NNC(=O)c1ccccc1OCc1ccc(F)cc1)c1ccccc1O was read as HKDC1 inh -6, Granule exo inh -1, PfG6PD inh 120*, ABHD5 PLIN5 PPI -6, PfG6PD confirm 70*, Diaphorase 10uM 67* and Diaphorase 30uM 50*.
`COc1cc(-c2c(-c3cc(OC)c(OC)c(OC)c3)noc2C)ccc1F` gave HKDC1 inh 1, PfG6PD inh 63* and PfG6PD confirm 14.
`COc1ccc(CCN(C)C(=O)c2cc(S(=O)(=O)N3CCCCC3)ccc2Cl)cc1OC` gave HKDC1 inh -4, Granule exo inh -10, PfG6PD inh 17 and ABHD5 PLIN5 PPI -1.
`COc1cccc(C(O)c2nc(-c3cncnc3)cs2)c1` (configuration not stated) gave Granule exo inh -4 and ABHD5 PLIN5 PPI 3.
Screening O=C(CN1CCN(c2ccc(O)cc2)CC1)Nc1cc(S(=O)(=O)N2CCCC2)ccc1Cl returned HKDC1 inh 12, Granule exo inh 4, PfG6PD inh 67*, ABHD5 PLIN5 PPI 15 and PfG6PD confirm 30.
Screening Cc1ccc(NC(=O)c2sc(=S)n(-c3cc(C)ccc3F)c2N)cc1 returned HKDC1 inh -8, Granule exo inh -2, PfG6PD inh 75*, ABHD5 PLIN5 PPI -4 and PfG6PD confirm 25.
`Cc1ccc(-n2c(N)c(C(=O)NCc3cccnc3)sc2=S)cc1` gave HKDC1 inh -7, Granule exo inh -1, PfG6PD inh 68*, ABHD5 PLIN5 PPI -6 and PfG6PD confirm 7.
Screening CCc1ccc(Nc2n[n+](-c3ccccc3)c(-c3c(Cl)cccc3Cl)s2)cc1 returned HKDC1 inh 4, Granule exo inh -5, PfG6PD inh 80*, ABHD5 PLIN5 PPI 0 and PfG6PD confirm 34.
Screening O=Cc1c(-c2ccc(Cl)cc2)oc2ccc(O)cc12 returned HKDC1 inh 12, Granule exo inh -10, PfG6PD inh 32 and ABHD5 PLIN5 PPI -9.
`COc1ccc2c(C)c(Cl)c(=O)oc2c1` gave HKDC1 inh -4, Granule exo inh -4, PfG6PD inh 7 and ABHD5 PLIN5 PPI -2.
For CCOc1ccc(S(=O)(=O)N(C)CC(=O)NCc2ccco2)cc1 the results were HKDC1 inh 5, Granule exo inh -3, PfG6PD inh -6 and ABHD5 PLIN5 PPI -1.
COCCn1c(SCC#N)nnc1-c1ccccc1 was read as HKDC1 inh -13, Granule exo inh -1, PfG6PD inh -4 and ABHD5 PLIN5 PPI 5.
`Clc1ccc2[nH]cc(-c3nnnn3-c3ccccc3)c2c1` gave HKDC1 inh 8, Granule exo inh -2, PfG6PD inh 96*, ABHD5 PLIN5 PPI 3 and PfG6PD confirm 36.
O=[N+]([O-])c1cccc(-c2ccc(C(=S)N3CCOCC3)o2)c1 was read as HKDC1 inh 3, Granule exo inh inconclusive, PfG6PD inh -9 and ABHD5 PLIN5 PPI -3.
Cc1ccccc1Oc1nc2ccccn2c(=O)c1/C=C(\C#N)C(=O)Nc1c(C)n(C)n(-c2ccccc2)c1=O was read as HKDC1 inh -9, Granule exo inh 0, PfG6PD inh 3 and ABHD5 PLIN5 PPI 1.
For COc1ccc2nc(N=Nc3ccc(N(C)C)cc3)sc2c1 the results were HKDC1 inh 2, Granule exo inh 1, PfG6PD inh 14 and ABHD5 PLIN5 PPI 1.
COc1ccc(-c2cc(-c3n[nH]c(=S)n3-c3cc(OC)ccc3OC)[nH]n2)cc1 was read as HKDC1 inh 3, Granule exo inh 1, PfG6PD inh 59, ABHD5 PLIN5 PPI -15 and PfG6PD confirm 23.
